Measurements taken from ChEMBL document CHEMBL1151243, “New cytotoxic oleanane-type triterpenoids from the cones of Liquidamber styraciflua” (2004).

Key:
Assay type in all cases: functional
[1] = system: MKN-7; test: Cytotoxicity against human MKN7 cells after 48 hrs by SRB assay; details: MKN-7, 48 h
How it was run: (§1)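 Cells plated at suitable density in RPMI 1640 with 5% fetal bovine serum and left overnight to attach, then exposed to compound for 48 h. Growth measured by sulforhodamine B staining. GI50 (50% growth inhibition) computed from percent-growth values.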

[2] = Cytotoxicity against human HBC4 cells after 48 hrs by SRB assay; details: HBC4, 48 h; how it was run: as §1
[3] = Cytotoxicity against human BSY1 cells after 48 hrs by SRB assay; details: BSY-1, 48 h; how it was run: as §1
[4] = system: MCF7; test: Cytotoxicity against human MCF7 cells after 48 hrs by SRB assay; details: MCF7, 48 h; how it was run: as §1
[5] = system: MDA-MB-231; test: Cytotoxicity against human MDA-MB-231 cells after 48 hrs by SRB assay; details: MDA-MB-231, 48 h; how it was run: as §1
[6] = system: U-251; test: Cytotoxicity against human U251 cells after 48 hrs by SRB assay; details: U-251, 48 h; how it was run: as §1
[7] = system: SF-268; test: Cytotoxicity against human SF268 cells after 48 hrs by SRB assay; details: SF-268, 48 h; how it was run: as §1
[8] = system: SF-295; test: Cytotoxicity against human SF295 cells after 48 hrs by SRB assay; details: SF-295, 48 h; how it was run: as §1
[9] = system: SF-539; test: Cytotoxicity against human SF539 cells after 48 hrs by SRB assay; details: SF-539, 48 h; how it was run: as §1
[10] = system: SNB-75; test: Cytotoxicity against human SNB75 cells after 48 hrs by SRB assay; details: SNB-75, 48 h; how it was run: as §1
[11] = system: SNB-78; test: Cytotoxicity against human SNB78 cells after 48 hrs by SRB assay; details: SNB-78, 48 h; how it was run: as §1
[12] = system: HCC 2998; test: Cytotoxicity against human HCC2998 cells after 48 hrs by SRB assay; details: HCC 2998, 48 h; how it was run: as §1
[13] = system: KM12; test: Cytotoxicity against human KM12 cells after 48 hrs by SRB assay; details: KM12, 48 h; how it was run: as §1
[14] = system: HT-29; test: Cytotoxicity against human HT-29 cells after 48 hrs by SRB assay; details: HT-29, 48 h; how it was run: as §1
[15] = system: HCT-15; test: Cytotoxicity against human HCT15 cells after 48 hrs by SRB assay; details: HCT-15, 48 h; how it was run: as §1
[16] = system: HCT-116; test: Cytotoxicity against human HCT116 cells after 48 hrs by SRB assay; details: HCT-116, 48 h; how it was run: as §1
[17] = system: NCI-H23; test: Cytotoxicity against human NCI-H23 cells after 48 hrs by SRB assay; details: NCI-H23, 48 h; how it was run: as §1
[18] = system: NCI-H226; test: Cytotoxicity against human NCI-H226 cells after 48 hrs by SRB assay; details: NCI-H226, 48 h; how it was run: as §1
[19] = system: NCI-H522; test: Cytotoxicity against human NCI-H522 cells after 48 hrs by SRB assay; details: NCI-H522, 48 h; how it was run: as §1
[20] = system: NCI-H460; test: Cytotoxicity against human NCI-H460 cells after 48 hrs by SRB assay; details: NCI-H460, 48 h; how it was run: as §1
[21] = system: A549; test: Cytotoxicity against human A549 cells after 48 hrs by SRB assay; details: A549, 48 h; how it was run: as §1
[22] = system: DMS-273; test: Cytotoxicity against human DMS273 cells after 48 hrs by SRB assay; details: DMS-273, 48 h; how it was run: as §1
[23] = system: DMS-114; test: Cytotoxicity against human DMS114 cells after 48 hrs by SRB assay; details: DMS-114, 48 h; how it was run: as §1
[24] = system: LOX IMVI; test: Cytotoxicity against human LOXIMVI cells after 48 hrs by SRB assay; how it was run: as §1
[25] = system: OVCAR-3; test: Cytotoxicity against human OVCAR-3 cells after 48 hrs by SRB assay; details: OVCAR-3, 48 h; how it was run: as §1
[26] = system: OVCAR-4; test: Cytotoxicity against human OVCAR4 cells after 48 hrs by SRB assay; details: OVCAR-4, 48 h; how it was run: as §1
[27] = system: OVCAR-5; test: Cytotoxicity against human OVCAR5 cells after 48 hrs by SRB assay; details: OVCAR-5, 48 h; how it was run: as §1
[28] = system: OVCAR-8; test: Cytotoxicity against human OVCAR8 cells after 48 hrs by SRB assay; details: OVCAR-8, 48 h; how it was run: as §1
[29] = system: SK-OV-3; test: Cytotoxicity against human SKOV3 cells after 48 hrs by SRB assay; details: SK-OV-3, 48 h; how it was run: as §1
[30] = Cytotoxicity against human RXF631L cells after 48 hrs by SRB assay; details: RXF 631, 48 h; how it was run: as §1
[31] = system: ACHN; test: Cytotoxicity against human ACHN cells after 48 hrs by SRB assay; how it was run: as §1
[32] = system: St-4; test: Cytotoxicity against human St-4 cells after 48 hrs by SRB assay; details: St-4, 48 h; how it was run: as §1
[33] = Cytotoxicity against human MKN1 cells after 48 hrs by SRB assay; details: MKN-1, 48 h; how it was run: as §1
[34] = system: MKN-28; test: Cytotoxicity against human MKN28 cells after 48 hrs by SRB assay; details: MKN-28, 48 h; how it was run: as §1
[35] = system: MKN-45; test: Cytotoxicity against human MKN45 cells after 48 hrs by SRB assay; details: MKN-45, 48 h; how it was run: as §1
[36] = system: MKN-74; test: Cytotoxicity against human MKN74 cells after 48 hrs by SRB assay; details: MKN-74, 48 h; how it was run: as §1
[37] = system: DU-145; test: Cytotoxicity against human DU145 cells after 48 hrs by SRB assay; details: DU-145, 48 h; how it was run: as §1
[38] = system: PC-3; test: Cytotoxicity against human PC3 cells after 48 hrs by SRB assay; details: PC-3, 48 h; how it was run: as §1
[39] = Cytotoxicity against human HBC5 cells after 48 hrs by SRB assay; details: HBC5, 48 h; how it was run: as §1

SMILES: CC(=O)OC[C@]12CC[C@@H](O)C(C)(C)C1CC[C@]1(C)[C@@H]2CC=C2[C@@H]3CC(C)(C)CC[C@]3(C(=O)O)CC[C@]21C (some centres undefined)
- GI50 [1]: 6.61 µM
- GI50 [2]: 7.94 µM
- GI50 [3]: 10.7 µM
- GI50 [4]: 8.32 µM
- GI50 [5]: 19.5 µM
- GI50 [6]: 6.03 µM
- GI50 [7]: 15.5 µM
- GI50 [8]: 8.71 µM
- GI50 [9]: 6.31 µM
- GI50 [10]: 15.8 µM
- GI50 [11]: 15.8 µM
- GI50 [12]: 28.2 µM
- GI50 [13]: 5.13 µM
- GI50 [14]: 3.39 µM
- GI50 [15]: 6.46 µM
- GI50 [16]: 4.57 µM
- GI50 [17]: 8.51 µM
- GI50 [18]: 18.6 µM
- GI50 [19]: 13.8 µM
- GI50 [20]: 13.8 µM
- GI50 [21]: 4.27 µM
- GI50 [22]: 6.31 µM
- GI50 [23]: 13.5 µM
- GI50 [24]: 11.2 µM
- GI50 [25]: 11 µM
- GI50 [26]: 10 µM
- GI50 [27]: 18.2 µM
- GI50 [28]: 11.2 µM
- GI50 [29]: 20.4 µM
- GI50 [30]: 11.7 µM
- GI50 [31]: 5.37 µM
- GI50 [32]: 9.12 µM
- GI50 [33]: 11 µM
- GI50 [34]: 5.62 µM
- GI50 [35]: 17.8 µM
- GI50 [36]: 7.76 µM
- GI50 [37]: 13.2 µM
- GI50 [38]: 11.5 µM
- GI50 [39]: 11 µM
